This note sets out measurements from ChEMBL document CHEMBL3098056, “Small molecule inhibitors of anthrax lethal factor toxin” (Bioorg Med Chem, 2014).

Molecules are shown by their SMILES. Bounds are passed on as bounds.

Assay [1] deals with Botulinum neurotoxin type A (Clostridium botulinum, UniProt P0DPI0). Nature of the assay: Inhibition of Clostridium bolulinum BoNT/A assessed as cleavage of MOCAc-Lys-Lys-Val-Tyr-Pro-Tyr-Pro-Met-Glu-Lys(Dnp)-NH2 after 40 mins by FRET assay. Summed up: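 BoNT/A light chain (2 nM) in a 96-well FRET format. Reactions were stopped with acetic acid to 0.5% and cleaved-substrate fluorescence read at 485 nm with excitation at 398 nm. The same format served for IC50 and mechanism kinetics.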
Chain of Botulinum neurotoxin type A (P0DPI0 2-448 limits assumed): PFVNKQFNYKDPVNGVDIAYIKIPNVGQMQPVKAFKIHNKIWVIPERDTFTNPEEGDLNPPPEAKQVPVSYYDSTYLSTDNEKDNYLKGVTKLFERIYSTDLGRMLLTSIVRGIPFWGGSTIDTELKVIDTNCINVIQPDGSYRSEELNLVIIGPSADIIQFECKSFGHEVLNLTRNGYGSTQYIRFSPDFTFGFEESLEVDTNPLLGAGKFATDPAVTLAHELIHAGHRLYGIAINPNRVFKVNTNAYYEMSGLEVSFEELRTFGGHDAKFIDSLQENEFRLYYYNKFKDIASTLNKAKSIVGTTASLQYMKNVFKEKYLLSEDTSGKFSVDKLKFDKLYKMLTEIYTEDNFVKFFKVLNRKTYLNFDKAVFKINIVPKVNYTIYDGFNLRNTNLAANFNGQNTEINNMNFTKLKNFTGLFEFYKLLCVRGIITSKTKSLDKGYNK

In a further assay the target is T1, Lethal factor (Bacillus anthracis, UniProt P15917).
T1 sequence (P15917 whole entry): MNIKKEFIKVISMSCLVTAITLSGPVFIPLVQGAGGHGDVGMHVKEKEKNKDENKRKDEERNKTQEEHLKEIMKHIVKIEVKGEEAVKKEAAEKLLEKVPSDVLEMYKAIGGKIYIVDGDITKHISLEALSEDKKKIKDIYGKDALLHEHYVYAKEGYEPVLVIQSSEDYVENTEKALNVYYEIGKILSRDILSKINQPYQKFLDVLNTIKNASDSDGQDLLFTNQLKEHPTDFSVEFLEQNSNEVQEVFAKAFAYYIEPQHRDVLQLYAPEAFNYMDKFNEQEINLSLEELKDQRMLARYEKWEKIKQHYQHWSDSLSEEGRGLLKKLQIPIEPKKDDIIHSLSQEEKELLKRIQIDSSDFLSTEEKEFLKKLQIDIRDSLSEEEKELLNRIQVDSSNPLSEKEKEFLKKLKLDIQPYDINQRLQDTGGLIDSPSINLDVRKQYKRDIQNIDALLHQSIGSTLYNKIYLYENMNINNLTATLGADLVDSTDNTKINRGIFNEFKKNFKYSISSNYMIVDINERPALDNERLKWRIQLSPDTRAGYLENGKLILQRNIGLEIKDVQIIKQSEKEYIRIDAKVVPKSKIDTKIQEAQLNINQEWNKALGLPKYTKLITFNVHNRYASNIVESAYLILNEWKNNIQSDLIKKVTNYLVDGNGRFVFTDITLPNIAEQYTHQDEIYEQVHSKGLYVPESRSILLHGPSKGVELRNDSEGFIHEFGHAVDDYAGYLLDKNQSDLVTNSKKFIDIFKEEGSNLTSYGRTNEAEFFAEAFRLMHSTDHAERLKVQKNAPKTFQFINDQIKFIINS
Briefly: Inhibition of Bacillus anthracis lethal factor assessed as MCA-KKVYPYPME[dnp]K amide cleavage after 30 mins by fluorescence plate reader analysis.

A further assay deals with T2, Interstitial collagenase (Homo sapiens, UniProt P03956).
T2 sequence (P03956 whole entry): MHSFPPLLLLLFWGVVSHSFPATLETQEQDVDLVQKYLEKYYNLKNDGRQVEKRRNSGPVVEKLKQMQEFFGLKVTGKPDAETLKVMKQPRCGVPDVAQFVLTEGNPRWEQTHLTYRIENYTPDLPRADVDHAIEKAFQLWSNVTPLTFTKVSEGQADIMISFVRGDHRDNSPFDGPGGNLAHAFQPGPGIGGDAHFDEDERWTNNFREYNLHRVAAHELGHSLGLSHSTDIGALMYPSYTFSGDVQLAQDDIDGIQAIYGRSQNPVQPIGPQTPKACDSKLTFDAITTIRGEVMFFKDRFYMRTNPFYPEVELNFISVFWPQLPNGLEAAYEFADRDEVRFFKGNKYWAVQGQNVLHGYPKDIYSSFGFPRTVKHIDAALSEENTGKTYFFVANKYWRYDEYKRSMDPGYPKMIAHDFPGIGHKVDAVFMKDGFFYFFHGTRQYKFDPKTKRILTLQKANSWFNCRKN
Nature of the assay: Inhibition of human MMP-1 after 60 mins by FRET assay. Summed up:
(§1)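 MMP-1 (38 nM) or MMP-9 (13 nM) with 50 fluorogenic substrate in 50 mM MOPS pH 6.0 and 0.05% NP-40, 37 °C for 60 min (linear range 90 min). Stopped with acetic acid (0.5% final); emission at 440 nm, excitation at 340 nm.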

Assay [2] deals with Matrix metalloproteinase-9 (Homo sapiens, UniProt P14780). Briefly: Inhibition of human MMP-9 after 60 mins by FRET assay. Summed up:
as §1

Chain of Matrix metalloproteinase-9 (P14780 whole entry): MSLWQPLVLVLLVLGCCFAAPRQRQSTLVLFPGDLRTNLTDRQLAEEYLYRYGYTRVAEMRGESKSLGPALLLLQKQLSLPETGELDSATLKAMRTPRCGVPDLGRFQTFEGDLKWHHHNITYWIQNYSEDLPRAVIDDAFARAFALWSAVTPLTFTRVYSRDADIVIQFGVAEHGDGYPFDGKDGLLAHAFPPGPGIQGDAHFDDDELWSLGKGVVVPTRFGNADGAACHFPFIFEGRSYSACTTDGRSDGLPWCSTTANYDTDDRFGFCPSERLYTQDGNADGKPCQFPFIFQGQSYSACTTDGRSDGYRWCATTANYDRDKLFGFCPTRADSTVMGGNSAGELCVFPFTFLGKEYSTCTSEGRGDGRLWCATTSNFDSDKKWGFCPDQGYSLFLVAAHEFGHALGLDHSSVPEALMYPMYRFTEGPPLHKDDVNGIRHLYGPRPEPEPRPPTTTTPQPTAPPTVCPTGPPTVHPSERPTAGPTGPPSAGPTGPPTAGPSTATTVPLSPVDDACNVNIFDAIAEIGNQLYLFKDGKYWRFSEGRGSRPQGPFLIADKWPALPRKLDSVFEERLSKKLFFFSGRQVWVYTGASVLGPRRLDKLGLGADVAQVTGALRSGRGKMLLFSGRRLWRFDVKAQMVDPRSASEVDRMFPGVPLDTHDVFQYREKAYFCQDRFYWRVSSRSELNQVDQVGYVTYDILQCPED

`Cc1cc(N)c2cc(NC(=O)CCc3ccc(F)cc3)ccc2n1`: the IC50 (in assay [1]; on Lethal factor) was above 100 µM each time.

Regarding `Cc1cc(N)c2cc(NC(=O)c3ccc(Oc4ccccc4)cc3)ccc2n1`, the IC50 – broadly, the midpoint of a concentration-inhibition curve – in assay [1] was above 100 µM; on Lethal factor, 70 µM; against Interstitial collagenase it was above 100 µM; in assay [2] it was above 100 µM.

For the compound `Cc1cc(N)c2cc(NC(=O)c3cccc(C(=O)c4ccccc4)c3)ccc2n1`, the IC50 in assay [1] is above 100 µM; at Lethal factor, 73 µM.

As to `Cc1cc(N)c2cc(NC(=O)c3ccc(-c4cncc5ccccc45)cc3)ccc2n1`, the IC50 in assay [1] is 65 µM; at Lethal factor, 13 µM; against Interstitial collagenase, above 100 µM; in assay [2], 9.4 µM.

As for `Cc1cc(N)c2cc(NC(=O)c3cccc(-c4cncc5ccccc45)c3)ccc2n1`, the IC50 is above 100 µM in assay [1], 21 µM on Lethal factor, 50 µM at Interstitial collagenase and 48 µM in assay [2].

For `Cc1cc(N)c2cc(NC(=O)Cc3ccccc3Cl)ccc2n1`, the IC50 (in assay [1]; at Lethal factor) was above 100 µM throughout.

In the case of `Cc1cc(N)c2cc(NC(=O)c3cccc(N(C)C)c3)ccc2n1`, the IC50 (in assay [1]; on Lethal factor) was above 100 µM throughout.

For `COc1ccc(OC)c(CCC(=O)Nc2ccc3nc(C)cc(N)c3c2)c1`, the IC50 (in assay [1]; at Lethal factor) was above 100 µM in each case.

`COc1ccc(Cl)cc1CCC(=O)Nc1ccc2nc(C)cc(N)c2c1`: the 50% inhibitory concentration (IC50) (in assay [1]; on Lethal factor) was above 100 µM throughout.

Take `COc1ccsc1CCC(=O)Nc1ccc2nc(C)cc(N)c2c1`: the IC50 (in assay [1]; on Lethal factor) was above 100 µM each time.

As to `Cc1cc(N)c2cc(NC(=O)CCc3ccccc3C(F)(F)F)ccc2n1`, the IC50 in assay [1] is above 100 µM; at Lethal factor it was 38 µM; against Interstitial collagenase, above 100 µM; in assay [2], above 100 µM.

Regarding `Cc1cc(N)c2cc(NC(=O)c3ccco3)ccc2n1`, the half-maximal inhibitory concentration (IC50) was 47 µM in assay [1] and above 100 µM on Lethal factor.

As for `Cc1cc(N)c2cc(NC(=O)Nc3ccc(C(=O)c4ccccc4)cc3)ccc2n1`, the IC50 in assay [1] was 67 µM; at Lethal factor, 26 µM; at Interstitial collagenase it was above 100 µM; in assay [2], above 100 µM.

Regarding `COc1ccc2[nH]c(C(=O)Nc3ccc4nc(C)cc(N)c4c3)cc2c1`, the IC50 in assay [1] was 35 µM; on Lethal factor, 44 µM; in assay [2], above 100 µM.

Turning to `Cc1cc(N)c2cc(NC(=O)c3ccc(-c4cccc5cccnc45)cc3)ccc2n1`, the IC50 is 65 µM in assay [1], 11 µM at Lethal factor, above 100 µM at Interstitial collagenase and 17 µM in assay [2].

Regarding `Cc1cc(N)c2cc(NC(=O)c3cccc(-c4cnc5ccccc5c4)c3)ccc2n1`, the half-inhibitory concentration (IC50) is 45 µM in assay [1], 5.7 µM at Lethal factor, above 100 µM on Interstitial collagenase and 16 µM in assay [2].

As for `Cc1cc(N)c2cc(NC(=O)CCc3ccccc3OC(=O)c3ccccc3)ccc2n1`, the IC50 (in assay [1]; on Lethal factor) was above 100 µM throughout.

For the compound `Cc1cc(N)c2cc(NC(=O)Nc3ccc(-c4ccccc4)cc3)ccc2n1`, the IC50 (in assay [1]; at Lethal factor) was 79 µM throughout.

Turning to `COc1ccc(/C=C/C(=O)Nc2ccc3nc(C)cc(N)c3c2)cc1`, the IC50 in assay [1] is above 100 µM; at Lethal factor it was 55 µM.

In the case of `COc1cc(Br)ccc1CCC(=O)Nc1ccc2nc(C)cc(N)c2c1`, the IC50 in assay [1] is above 100 µM; on Lethal factor, 58 µM.

Take `Cc1cc(N)c2cc(NC(=O)c3ccc(-c4cnc5ccccc5c4)cc3)ccc2n1`: the IC50 is above 100 µM in assay [1], 3 µM at Lethal factor, 78 µM against Interstitial collagenase and 11 µM in assay [2].

As for `COc1ccccc1CNC(=O)Nc1ccc2nc(C)cc(N)c2c1`, the IC50 (in assay [1]; at Lethal factor) was above 100 µM each time.

Consider `COc1ccncc1CCC(=O)Nc1ccc2nc(C)cc(N)c2c1`, for which the values for the IC50 (in assay [1]; at Lethal factor) were above 100 µM and above 50 µM, respectively.

As to `COc1ccc(Br)cc1CCC(=O)Nc1ccc2nc(C)cc(N)c2c1`, the IC50 (in assay [1]; on Lethal factor) was above 100 µM throughout.

Consider `CCOC(=O)c1ccc(NC(=O)Nc2ccc3nc(C)cc(N)c3c2)cc1`, for which the values for the IC50 (in assay [1]; at Lethal factor) were 51 µM and 87 µM, respectively.

For `Cc1cc(N)c2cc(NC(=O)c3ccc(N4CCOCC4)cc3)ccc2n1`, the IC50 is 27 µM in assay [1] and above 100 µM on Lethal factor.

Take `Cc1cc(N)c2cc(NC(=O)CCc3ccccc3)ccc2n1`: the IC50 (in assay [1]; at Lethal factor) was above 100 µM in each case.

In the case of `Cc1cc(N)c2cc(NC(=O)Cc3ccc4c(c3)OCO4)ccc2n1`, the IC50 (in assay [1]; at Lethal factor) was above 100 µM throughout.

Take `Cc1cc(N)c2cc(NC(=O)CCc3ccccc3Cl)ccc2n1`: the IC50 (in assay [1]; on Lethal factor) was above 100 µM throughout.

As to `Cc1cc(N)c2cc(NC(=O)Nc3ccc(F)cc3)ccc2n1`, the IC50 in assay [1] was found to be 32 µM; on Lethal factor it was 95 µM.

For the compound `COc1cccc(CCC(=O)Nc2ccc3nc(C)cc(N)c3c2)c1`, the IC50 (in assay [1]; at Lethal factor) was above 100 µM each time.

As for `CCCOc1ccccc1CCC(=O)Nc1ccc2nc(C)cc(N)c2c1`, the concentration for half-maximal inhibition (IC50) (in assay [1]; at Lethal factor) was above 100 µM throughout.

Take `Cc1cc(N)c2cc(NC(=O)c3cccnc3)ccc2n1`: the IC50 (in assay [1]; on Lethal factor) was above 100 µM throughout.

In the case of `COc1ccc(NC(=O)Nc2ccc3nc(C)cc(N)c3c2)cc1`, the IC50 was 41 µM in assay [1] and above 100 µM at Lethal factor.

Turning to `Cc1cc(N)c2cc(NC(=O)NCc3ccccc3Cl)ccc2n1`, the IC50 in assay [1] was above 100 µM; on Lethal factor it was 61 µM.

Turning to `Cc1cc(N)c2cc(NC(=O)c3ccc(-c4ccccc4)cc3)ccc2n1`, the IC50 in assay [1] was above 100 µM; at Lethal factor, 48 µM; in assay [2] it was above 100 µM.

Take `COc1ccc(CCC(=O)Nc2ccc3nc(C)cc(N)c3c2)cc1`: the IC50 (in assay [1]; at Lethal factor) was above 100 µM each time.

With `Cc1cc(N)c2cc(NC(=O)Nc3ccc(C(C)C)cc3)ccc2n1`, the IC50 was determined as 62 µM in assay [1] and 83 µM on Lethal factor.

On to `COc1ccccc1CC(=O)Nc1ccc2nc(C)cc(N)c2c1`, for which the IC50 (in assay [1]; at Lethal factor) was above 100 µM in each case.

Take `COc1cccc(CCC(=O)Nc2ccc3nc(C)cc(N)c3c2)c1OC`: the concentration for half-maximal inhibition (IC50) (in assay [1]; on Lethal factor) was above 100 µM throughout.

Turning to `Cc1cc(N)c2cc(NC(=O)c3cc4ccccc4o3)ccc2n1`, the IC50 in assay [1] is above 100 µM; on Lethal factor, 90 µM.

Consider `Cc1cc(N)c2cc(NC(=O)Cc3ccccc3)ccc2n1`, for which the IC50 (in assay [1]; at Lethal factor) was above 100 µM throughout.

As for `Cc1cc(N)c2cc(NC(=O)Nc3ccc4c(c3)OCO4)ccc2n1`, the values for the half-inhibitory concentration (IC50) (in assay [1]; at Lethal factor) were 41 µM and above 100 µM, respectively.

Regarding `Cc1cc(N)c2cc(NC(=O)c3cccc(-c4ccc(N(C)C)cc4)c3)ccc2n1`, the values for the IC50 in assay [1] and in assay [2] were 69 µM and above 100 µM, respectively.

On to `Cc1cc(N)c2cc(NC(=O)c3ccc(-c4cccc5ncccc45)cc3)ccc2n1`, for which the IC50 in assay [1] is 34 µM; on Lethal factor, 10 µM.

As to `Cc1cc(N)c2cc(NC(=O)CCc3ccccc3C)ccc2n1`, the IC50 (in assay [1]; at Lethal factor) was above 100 µM in each case.

On to `Cc1cc(N)c2cc(NC(=O)c3ccc(-c4cccnc4)cc3)ccc2n1`, for which the IC50 is 23 µM in assay [1], 43 µM at Lethal factor and above 100 µM in assay [2].

Turning to `COc1cc(Cl)ccc1CCC(=O)Nc1ccc2nc(C)cc(N)c2c1`, the 50% inhibitory concentration (IC50) in assay [1] was above 100 µM; at Lethal factor, 78 µM.

In the case of `CCOc1ccccc1CCC(=O)Nc1ccc2nc(C)cc(N)c2c1`, the IC50 (in assay [1]; at Lethal factor) was above 100 µM throughout.
